Several values for one entry are separate records, joined by “and”; a condition that tells them apart may be missing. Equal values may be shown once. Read-outs that look alike come from different tables or passages of the source.
Assays:
[1] = type: in vivo, mice; settings: for concentration at 60 min / concentration at 120 min: female, CD1-nu/nu (athymic), mouse, intravenous, 12.5 mg/kg
Summary of the method: (§1)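 Female athymic CD1-nu/nu mice kept in SPF isolators, bearing MCF7 or SW620 xenografts (650 mm³). Test compound 12.5 mg/kg i.v. in equimolar phosphoric acid/saline, pH 5. Tumours homogenised in PBS (1:3 w/v) on ice. Plasma and tumour concentrations by LC-MS/MS. Means ± SD of 3 mice per time point.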

[2] = test system: T47D cells; experiment: cell growth inhibition, SRB assay, 5-day continuous exposure; type: cell-based; settings: Homo sapiens, 120 h
Summary of the method: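 Human cancer cells in RPMI 1640 with 10% FBS, penicillin/streptomycin, at 37 °C and 5% CO2. Test compound (10 mM DMSO stock) given by continuous exposure for 5 days. Growth measured by SRB assay. […] Means ± SD of 3 independent experiments.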

[3] = biological target: PI-3K γ (Homo sapiens, UniProt P48736); experiment: cell-free assay, PI-3K isoforms; type: biochemical; settings: Supplementary Figure 1
Chain of PI-3K γ (P48736 whole entry, species assumed, canonical isoform): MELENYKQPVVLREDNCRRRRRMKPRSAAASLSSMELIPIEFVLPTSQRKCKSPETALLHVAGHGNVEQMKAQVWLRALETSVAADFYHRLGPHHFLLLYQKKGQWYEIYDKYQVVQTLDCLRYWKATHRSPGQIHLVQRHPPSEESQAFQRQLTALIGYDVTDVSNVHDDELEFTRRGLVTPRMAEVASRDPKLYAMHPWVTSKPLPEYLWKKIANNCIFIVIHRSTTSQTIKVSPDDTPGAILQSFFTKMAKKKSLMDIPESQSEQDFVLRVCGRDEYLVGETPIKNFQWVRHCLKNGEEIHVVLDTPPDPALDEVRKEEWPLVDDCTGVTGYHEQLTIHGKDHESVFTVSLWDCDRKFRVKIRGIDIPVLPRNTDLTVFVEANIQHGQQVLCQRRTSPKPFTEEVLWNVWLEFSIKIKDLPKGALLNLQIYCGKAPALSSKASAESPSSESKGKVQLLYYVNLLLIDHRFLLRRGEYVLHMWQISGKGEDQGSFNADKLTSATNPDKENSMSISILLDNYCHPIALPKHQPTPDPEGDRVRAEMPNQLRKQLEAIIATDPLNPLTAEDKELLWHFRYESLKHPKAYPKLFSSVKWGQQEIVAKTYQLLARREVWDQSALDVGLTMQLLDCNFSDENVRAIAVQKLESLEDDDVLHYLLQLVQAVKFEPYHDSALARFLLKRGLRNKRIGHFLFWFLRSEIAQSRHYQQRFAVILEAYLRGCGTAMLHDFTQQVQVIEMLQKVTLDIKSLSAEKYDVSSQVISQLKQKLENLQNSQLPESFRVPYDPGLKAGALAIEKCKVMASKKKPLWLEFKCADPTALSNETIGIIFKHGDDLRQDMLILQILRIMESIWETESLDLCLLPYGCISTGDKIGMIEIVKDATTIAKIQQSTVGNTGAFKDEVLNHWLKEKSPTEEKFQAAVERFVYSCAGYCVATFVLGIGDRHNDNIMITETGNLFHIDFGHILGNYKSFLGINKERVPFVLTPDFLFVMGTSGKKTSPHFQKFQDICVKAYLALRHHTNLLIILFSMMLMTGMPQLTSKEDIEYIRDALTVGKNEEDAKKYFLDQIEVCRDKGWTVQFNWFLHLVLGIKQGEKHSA

[4] = type: in vivo, mice; settings: for concentration at 60 min / concentration at 120 min: female, CD1-nu/nu (athymic), mouse, intravenous, 12.5 mg/kg; remark: listed apart in the source
Summary of the method: as §1

[5] = test system: PI-3K; experiment: PI-3K-dependent AKT phosphorylation; type: cell-based, human; settings: read-out: IC50 PI-3K-mediated AKT phosphorylation; MCF7 cells, IGF-1 stimulated
Summary of the method: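 MCF7 cells in RPMI 1640/10% FBS. Exposed to a concentration range of test compound for 1 h, then 50 ng/ml IGF-1 for 30 min. Western blot of AKT Ser473 relative to total AKT. Rise above unstimulated baseline in treated cells expressed as % of the rise in control cells. Mean of three independent experiments fitted to a sigmoidal dose-response curve for IC50.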

[6] = test system: MDA-MB-231 cells; experiment: clonogenic survival assay; type: cell-based, human
Summary of the method: (§2)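 Cells in RPMI 1640/10% FBS were exposed in 6-well plates for 16 h to etoposide or doxorubicin with or without test compound (1 μM), or to test compound alone. Cells then harvested and reseeded in drug-free medium. Colonies stained with crystal violet after 10-14 days and counted automatically. Fold enhancement = survival with cytotoxic alone / survival with cytotoxic + 1 μM test compound. Means ± SD, n = 3.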

[7] = test system: T47D cells; experiment: clonogenic survival assay; type: cell-based, human
Summary of the method: as §2

For `CCN1CCN(CC(=O)Nc2ccc(-c3cccc4c(=O)cc(N5CCOCC5)oc34)c3sc4ccccc4c23)CC1` [KU-0060648, 2-(4-ethylpiperazin-1-yl)-N-(4-(2-morpholino-4-oxo-4H-chromen-8-yl)dibenzo[b,d]thiophen-1-yl)acetamide], the “concentration maintained in the tumour” value ([1]; SW620 xenografts, 12.5 mg/kg i.v., for at least 4 hours) was “over 1 μM”, the concentration at 60 min ([1]; plasma) was 2100 ± 500 nM and the concentration at 120 min ([1]; plasma) was 700 ± 200 nM. The concentration at 60 min ([1]; tumour (SW620 xenograft)) was 4900 ± 300 nM, the concentration at 120 min ([1]; tumour (SW620 xenograft)) was 2900 ± 400 nM and the GI50 [2] was 410 nM. The inhibition at 1 µM ([2]; read-out: inhibition of cell growth) was greater than 50%, the “potency rank among the four PI-3K isoforms” value [3] was “least potency” and the “concentration maintained in the tumour” value ([4]; MCF7 xenografts, 12.5 mg/kg i.v., for at least 4 hours) was “over 1 μM”. For the same molecule, the concentration at 60 min ([4]; plasma) was 1000 ± 600 nM, the concentration at 120 min ([4]; plasma) was 800 ± 500 nM and the concentration at 60 min ([4]; tumour (MCF7 xenograft)) was 7000 ± 3800 nM. The concentration at 120 min ([4]; tumour (MCF7 xenograft)) was 4700 ± 1100 nM, the IC50 [5] was 39 nM and 40 nM and the “Fold enhancement of doxorubicin cytotoxicity (survival cytotoxic alone/survival cytotoxic + 1 μM KU-0060648)” value ([6]; MDA-MB-231, 100 nM doxorubicin, 16 hr) was 3.8±0.6 fold. For the same molecule, the “overall cell survival (clonogenic)” value ([6]; MDA-MB-231, 1 μM, 16 hr exposure, single agent) was 41%, the “Fold enhancement of doxorubicin cytotoxicity (survival cytotoxic alone/survival cytotoxic + 1 μM KU-0060648)” value ([7]; 100 nM doxorubicin, 16 hr) was 58±35 fold and the “overall cell survival (clonogenic)” value ([7]; 1 μM, 16 hr exposure, single agent) was no less than 80%.

Reference: publication PMC3428850 (Molecular cancer therapeutics, 2012)
